Experimental data gathered from unrelated publications.
Lines come from different studies, so protocols differ.
PIK3CD: Phosphatidylinositol 4,5-bisphosphate 3-kinase catalytic subunit delta isoform (PIK3CD, Homo sapiens, UniProt O00329)
HTR5A: 5-hydroxytryptamine receptor 5A (HTR5A, Homo sapiens, UniProt P47898)
DRD4: D(4) dopamine receptor (DRD4, Homo sapiens, UniProt P21917)
BTK: Tyrosine-protein kinase BTK (BTK, Homo sapiens, UniProt Q06187)

`CC1=C(O)C(=O)OC1C` (stereo not shown) has an EC50 of 13.5 µM (OR8D1 (Homo sapiens, UniProt Q8WZ84, R293A); cAMP, agonist, luciferase).
The Kd of `Nc1nc2c(ncn2[C@@H]2O[C@H](COP(=O)(O)OP(=O)(O)O)[C@@H](OP(=O)(O)OP(=O)(O)O)[C@H]2O)c(=O)[nH]1` is reported as 79 µM (cmk (Escherichia coli, UniProt P0A6I0); binding, ITC).
`C=CC(=O)N1CCC(C(=O)N(C)CC(=O)N2CCN(c3nc(-c4cnc(N)nc4C(F)F)nc(N4CCOCC4)n3)CC2)CC1` gave a Kd of 0.0022 µM (PIK3CD; binding, competition with immobilised ligand).
With `COc1ccc(-c2nsc(NC(=O)[C@@H]3C[C@H]3C)c2C)cc1` the EC50 was over 25 µM (Metabotropic glutamate receptor 8 (GRM8, Homo sapiens, UniProt O00222); calcium signal, agonist).
With `O=C1c2ccccc2CCN1CCCCN1CCN(c2cccc(Cl)c2Cl)CC1` the Ki was 0.773 µM (HTR5A; ligand displacement, radioligand).
The EC50 of `CCn1c(-c2nc3cc(C(=O)N4CCC[C@@H](N)C4)cc(OC)c3n2C)cc2cccnc21` is reported as over 50.1 µM (Nuclear receptor subfamily 1 group I member 2 (NR1I2, Homo sapiens, UniProt O75469); reporter gene, agonist, luciferase).
`CCN(CC)c1ccc(C2Nc3ccc(C(=O)c4ccccc4)cc3NC3=C2C(=O)CC(C)(C)C3)cc1` (stereo not shown) has a Ki of 7.96 µM (HTR5A; cell-free assay, radioligand).
With `CS(=O)(=O)C1(CNCc2cccc3cccnc23)CC1` the Ki was 0.0417 µM (HTR5A; ligand displacement, radioligand).
`CC[C@H](NC(=O)[C@H](CS(=O)(=O)CC1CC1)N[C@@H](c1ccc(F)cc1)C(F)(F)F)C(=O)C(=O)NC1CC1` gave a Ki of 0.0047 µM (Cathepsin F (Homo sapiens, UniProt Q9UBX1); enzyme activity, inhibitor, fluorescence; with preincubation).
For `Oc1cccc(CCC2=NCCN2Cc2ccccc2)c1`, the Ki was over 10 µM (DRD4; ligand displacement, radioligand).
The Ki of `CS(=O)(=O)C1(CNCc2ccc(Br)c3cccnc23)CC1` is reported as 0.178 µM (HTR5A; ligand displacement, radioligand).
With `CC[C@@H]1C(=O)OC[C@@H]1Cc1cncn1C` the Ki was 765 µM (Cytochrome P450 2E1 (CYP2E1, Homo sapiens, UniProt P05181); enzyme activity, inhibitor; 10 min, pH 6.8).
`COc1ccc2c(c1)C(=O)N(CCN1CCN(c3ccccc3OC)CC1)C2` has a Ki of 0.191 µM (DRD4; ligand displacement, radioligand).
`CC(C)=CCC/C(C)=C/CC/C(C)=C/CSc1ccccc1C(=O)O` gave a Ki of 0.37 µM (Squalene synthase (Homo sapiens, UniProt P37268); enzyme activity, inhibitor).
The Ki of `CNc1nc2cc(OCCCCN3CCC(c4cccc(Cl)c4Cl)CC3)ccc2s1` is reported as 0.81 µM (HTR5A; ligand displacement, radioligand).
`COc1ccc(F)cc1C(=O)NCc1ccc(-c2nn([C@@H](C)C(F)(F)F)c(N)c2C(N)=O)cc1` has an IC50 of 0.00066 µM (BTK; target engagement in cells, BRET).
For `C=CC(=O)N1CCC(C(=O)NCC(=O)N2CCN(c3nc(-c4cnc(N)nc4C(F)F)nc(N4CCOCC4)n3)CC2)CC1`, the Kd was 0.00071 µM (PIK3CD; binding, competition with immobilised ligand).
`CC(=O)CC(=O)SCCNC(=O)CCNC(=O)[C@H](O)C(C)(C)COP(=O)(O)OP(=O)(O)OC[C@H]1O[C@@H](n2cnc3c(N)ncnc32)[C@H](O)[C@@H]1OP(=O)(O)O` gave a Kd of about 18 µM (IVD (Homo sapiens, UniProt P26440); binding, absorbance).
`Cc1cnc(-c2ccc(-c3ccc(NC(=O)Nc4c(F)cc(F)cc4F)cc3F)c3c2C(=O)NC3)[nH]1` gave a Kd of 0.027 µM (BTK; binding, competition with immobilised ligand).
